FLuc inhib CS – inhibits firefly luciferase, flagging false hits in luciferase inhibition screens | 200,000 tested, 1.5% active | P08659 | inhibition, % at 10 µM | ATPLite firefly luciferase biochemical luminescence, 10 min;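 active means inhibition above about 50% when tested at 10 µM, limit read from the data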
Target sequence (P08659 whole entry, looked up): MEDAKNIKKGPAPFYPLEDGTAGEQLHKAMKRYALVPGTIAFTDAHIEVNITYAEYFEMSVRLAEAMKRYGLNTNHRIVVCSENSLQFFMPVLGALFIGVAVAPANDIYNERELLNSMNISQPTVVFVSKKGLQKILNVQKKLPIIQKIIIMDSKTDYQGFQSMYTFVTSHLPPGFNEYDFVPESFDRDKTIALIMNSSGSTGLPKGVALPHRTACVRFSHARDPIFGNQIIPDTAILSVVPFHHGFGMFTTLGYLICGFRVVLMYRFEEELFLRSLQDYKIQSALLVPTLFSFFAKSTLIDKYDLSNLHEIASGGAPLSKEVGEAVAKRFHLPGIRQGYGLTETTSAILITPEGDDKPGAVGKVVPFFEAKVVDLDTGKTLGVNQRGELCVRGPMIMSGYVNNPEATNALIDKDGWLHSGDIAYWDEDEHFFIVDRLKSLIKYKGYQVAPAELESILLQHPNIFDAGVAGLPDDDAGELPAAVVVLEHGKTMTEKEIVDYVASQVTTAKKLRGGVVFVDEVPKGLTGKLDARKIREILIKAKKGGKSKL
FLuc stim CS – affects firefly luciferase, flagging false hits in luciferase stimulation screens; ATPlite luciferase biochemical, luminescence, 10 min; 0 = ATP-free wells, 1 = DMSO control; 200,000 tested, under 10 active; activation factor at 10 µM;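 active means luciferase activation factor, scaled between plate controls, of at least 2 with compound at 10 µM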
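Material: luciferase plus luciferin reagent, cell-free. Medium: PBS buffer for ATP. Also added: ATP substrate, dispensed from a 10.24 µM working solution in PBS. Doses: test compounds dosed from 2 mM stocks in 100% DMSO. Incubation: 10 min post-reagent at room temperature. Technique: light output (luminescence). Read-out basis: luminescence gain marking luciferase activators.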
PPC-1+TRAIL kill – kills PPC-1 cancer cells in the presence of TRAIL | PPC-1 cells + TRAIL, ATPLite viability luminescence | cell killing (% activity), % at 4 µM or 5 µM | 220,000 tested, 0.41% active;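 active means cell killing above 50% in the first pass at 4 µM, then a duplicate retest at 5 µM averaging 50% or more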
C8 TRAIL sens – sensitizes caspase-8 expressing cells to TRAIL; 360,000 tested, 1% active; NB7+C8 cells + TRAIL, ATPlite viability luminescence; inhibition (viability loss, TRAIL sensitization), % at 10 µM;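 active means compounds causing at least 50% loss of cell viability in the single-dose screen, relative to plate controls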
PPC-1 tox – PPC-1 cell cytotoxicity | shares compounds with PPC-1+TRAIL kill | PPC-1 viability, ATPlite luminescence, overnight | cytotoxicity, % at 5 µM | 1,200 tested, 50% active | AID 1447;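 active means reconfirmed compounds whose average cytotoxicity reaches 50% or more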
Of the large screens only hits and unclear results are named; the others gave an inactive call (follow-up assays come after a bar, where shown). Most compounds without a hit are left out; they make up all but 1.5% or so of the library.

Cc1ccc2nc(NC(=O)CN3C(=O)C4CC=CCC4C3=O)sc2c1 (centres undefined)	none | PPC-1 tox inactive
Fc1ccc(CO/N=C/C2=C(Cl)c3ccccc3CC2)cc1	none | PPC-1 tox inactive
O=C(Nc1ccccn1)c1sc2cccc(F)c2c1Cl	FLuc inhib CS 81, PPC-1+TRAIL kill 81, C8 TRAIL sens 81 | PPC-1 tox 83
CCOC(=O)c1c(NC(=O)CSc2nnnn2-c2ccccc2)sc2c1CCC(C)C2 (centres undefined)	none
CCC(=O)Nc1cnc(NC(=O)c2cccc(F)c2)cc1C	none | PPC-1 tox inactive
COC(=O)c1ccc(OCC(=O)c2ccc(O)cc2O)cc1	FLuc inhib CS 65 | PPC-1 tox inactive
COc1ccc(CC(=O)Nc2cccc(-c3nnc(-c4cccc(C)c4)o3)c2)cc1OC	none
COc1cccc(C(=O)/C=C/Nc2cccc(O)c2)c1	FLuc inhib CS 96, PPC-1+TRAIL kill 85, C8 TRAIL sens 82 | PPC-1 tox 86
CC(=O)N=c1sc2cc(C)ccc2n1C	none | PPC-1 tox inactive
COCc1nnc(NC(=O)c2sc3ccccc3c2Cl)s1	FLuc inhib CS 63 | PPC-1 tox inactive
O=C(NNc1c(F)c(F)cc(F)c1F)C1CCN(S(=O)(=O)c2ccccc2F)CC1	none (no result: FLuc inhib CS, FLuc stim CS, PPC-1+TRAIL kill)
CCOC(=O)c1nn(-c2ccc(F)cc2)cc1O	none
COc1cccc(CN2CCCN(S(=O)(=O)c3ccc(Br)cc3)CC2)c1	none
CCCCNC(=S)N(C)/N=C/c1ccc(OCC(=O)Nc2ccc(OC)cc2)c(OC)c1	none
O=C(Nc1nc2ccccc2[nH]1)c1cc2ccccc2o1	FLuc inhib CS 74.7, PPC-1+TRAIL kill 67.5, C8 TRAIL sens 66.4 | PPC-1 tox 68.7
CCOc1ccc(Cc2onc3c2C(=O)CC(C)(C)C3)cc1OCC	none
Cc1ccnc(NC(=O)CCS(=O)(=O)c2ccccc2)c1	none (no result: FLuc inhib CS, FLuc stim CS, PPC-1+TRAIL kill)
CCC(NC(=O)c1ccccc1NC(=O)c1ccc(C)cc1)C(=O)O (centres undefined)	none | PPC-1 tox inactive
COc1cc(-c2[nH]nc3c2C(c2ccoc2)C(C#N)=C(N)O3)cc(OC)c1OC (centres undefined)	none | PPC-1 tox inactive
Cc1ccc(NC(=O)CCNC(=O)N2CC(=O)Nc3ccccc32)cc1Cl	none (no result: FLuc inhib CS, FLuc stim CS, PPC-1+TRAIL kill)
O=C1NC(=O)c2c(Br)c(Br)c(Br)c(Br)c21	none (no result: FLuc inhib CS, FLuc stim CS, PPC-1+TRAIL kill)
S=C(c1ccc(-c2ccccc2Cl)o1)N1CCCCC1	none
COc1ccc(O)c(C(=O)CC(=O)c2ccccc2)c1	PPC-1+TRAIL kill 60.2 (no result: C8 TRAIL sens) | PPC-1 tox 57.9
CC(=O)Nc1ccc(NC2=C(Cl)C(=O)c3ccccc3C2=O)cc1	none (no result: C8 TRAIL sens)
c1ccc2nc(-c3ccc(N4CCOCC4)cc3)ccc2c1	FLuc inhib CS 88, PPC-1+TRAIL kill 73, C8 TRAIL sens 73 | PPC-1 tox 77
CCN(CC)c1ccc(C(=O)O)cc1	none
O=C(CNS(=O)(=O)c1cccc(Cl)c1)Nc1ccc(-c2nc3ccccc3s2)cc1	none
Clc1ccc(/C=N/NC2=Nc3cccc4cccc2c34)cc1	none
COc1ccc(C(=O)NC(Oc2ccccc2)C(Cl)(Cl)Cl)cc1 (centres undefined)	none
Oc1ccccc1N=Nc1nc(-c2ccccc2)c(-c2ccccc2)[nH]1	none | PPC-1 tox inactive
CCCOc1ccc(N2C(=O)C3C(C(C)C)NC4(C(=O)c5ccccc5C4=O)C3C2=O)cc1 (centres undefined)	none | PPC-1 tox inactive
O=C(c1ccc2c3n(nc2c1)-c1ccccc1CO3)N1CCCCC1	PPC-1+TRAIL kill 58, C8 TRAIL sens 70 (no result: FLuc inhib CS, FLuc stim CS) | PPC-1 tox 60
Cc1nc2ccc(N)cc2c(=O)n1Cc1ccc(Cl)cc1	none
CN(C)c1ccc(NC2=C(Cl)C(=O)c3ccccc3C2=O)cc1	C8 TRAIL sens 70 | PPC-1 tox inactive
Nc1ncnc2c1ncn2[C@@H]1O[C@H](CNC(=O)[C@@H](N)CO)[C@@H](O)[C@H]1O	none (no result: FLuc inhib CS, FLuc stim CS, PPC-1+TRAIL kill)
O=C(Nc1nc2ccccc2[nH]1)c1ccccc1F	FLuc inhib CS 95.8, PPC-1+TRAIL kill 77.2, C8 TRAIL sens 89.7 | PPC-1 tox 79.3
CCN1C=CC(=C2C(=O)c3ccccc3C2=O)C=C1	FLuc inhib CS 98, PPC-1+TRAIL kill 96, C8 TRAIL sens 91 | PPC-1 tox 96
CCOC(=O)c1[nH]c2ccc(F)cc2c1NC(=O)C1=COCCO1	none | PPC-1 tox inactive
Cc1ccc2nc(-c3ccc(NC(=O)COC(=O)c4cncc(Br)c4)cc3)sc2c1	PPC-1+TRAIL kill 50.2, C8 TRAIL sens 70.3 | PPC-1 tox inactive
Cc1cccc(NC(=O)/C(C#N)=C/c2ccc(Cl)cc2)n1	none (no result: FLuc inhib CS, FLuc stim CS, PPC-1+TRAIL kill)
CCOC(=O)C(=O)NCc1ccc(/C=C2/N=C(C)C(C(=O)OCC)=C2O)o1	none
COc1cccc2c1C(=O)C=C(C)C2=O	none
CCSc1nc2c(c(=O)[nH]c(=O)n2C)n1C/C=C(/C)Cl	none
Cc1nnc(N2C(=O)C(=O)/C(=C(/O)c3ccc4c(c3)OCCO4)C2c2ccc(F)cc2)s1 (centres undefined)	none (no result: FLuc inhib CS, FLuc stim CS, PPC-1+TRAIL kill)
COc1ccc(NC(=O)CCC(=O)c2cccs2)cc1Cl	none (no result: FLuc inhib CS, FLuc stim CS, PPC-1+TRAIL kill)
O=C(O)/C=C/C(=O)Nc1ccccc1C(=O)OCC(=O)c1ccc2c(c1)OCCO2	FLuc inhib CS 96, PPC-1+TRAIL kill 78, C8 TRAIL sens 53 | PPC-1 tox 79
O=C(c1ccc2c3n(nc2c1)-c1ccccc1CO3)N1CCOCC1	C8 TRAIL sens 51 (no result: FLuc inhib CS, FLuc stim CS) | PPC-1 tox inactive
CNC(=S)Nc1ccc(-c2nc3ccc(C)cc3s2)cc1	none
c1ccc2sc(NN=C3CCCCCC3)nc2c1	FLuc inhib CS 89, PPC-1+TRAIL kill 61, C8 TRAIL sens 66 | PPC-1 tox 64
CC1CN/C(=C\C(=O)c2ccccc2)C(=O)N1 (centres undefined)	none
CCOC(=O)C1CCN(c2ncnc3c2cnn3-c2ccc(Cl)cc2)CC1	none
O=C(CSc1nnc(-c2csc3c2CCCC3)o1)Nc1ccccc1	PPC-1+TRAIL kill 58.4, C8 TRAIL sens 77.5 | PPC-1 tox 56.5
Cc1nn2cc(-c3ncc(C(F)(F)F)cc3Cl)cnc2c1Br	none
CC(C)(C)C1CCC(=NNC(=O)c2cc3c(s2)CCCC3)CC1 (centres undefined)	none
Cc1ccc(-c2nc3cc(N)ccc3o2)c(C)c1	FLuc inhib CS 78, C8 TRAIL sens 58 | PPC-1 tox inactive
CCOc1cc(/C=N/NC(=O)COc2ccc(C)cc2)ccc1OC(=O)c1cccs1	none
CCN(CC)c1ccc(C(=O)Nc2cccc(F)c2)cc1	none | PPC-1 tox inactive
COc1ccccc1OCC(=O)Nc1ccncc1	none (no result: FLuc inhib CS, FLuc stim CS, PPC-1+TRAIL kill)
CSc1cc(C)n(-c2ccccc2)c(=S)c1C(C)=O	none | PPC-1 tox inactive
Cc1cc(NC(=O)c2ccccc2)nc2c1c(=O)oc1ccccc12	none
O=C(Nc1nc2cc3c(cc2s1)OCO3)c1cccc(N2C(=O)CCC2=O)c1	C8 TRAIL sens 56 (no result: FLuc inhib CS, FLuc stim CS) | PPC-1 tox 58
CCc1nc(CN2CCCC(C(=O)c3ccc4c5c(cccc35)CC4)C2)c(C)[nH]1 (centres undefined)	none | PPC-1 tox inactive
CC1Sc2ccc(S(=O)(=O)N3CCN(c4ccccc4)CC3)cc2NC1=O (centres undefined)	none (no result: FLuc inhib CS, FLuc stim CS, PPC-1+TRAIL kill)
CCOc1ccc(NC(=O)c2ccc(N)cc2)cc1	FLuc inhib CS 71 | PPC-1 tox inactive
CC(=O)Nc1ccc(NC2=C/C(=N/S(=O)(=O)c3cccs3)c3ccccc3C2=O)cc1	PPC-1+TRAIL kill 73, C8 TRAIL sens 84 | PPC-1 tox 74
CC(C)c1onc(C(=O)N2CCCCCC2)c1[N+](=O)[O-]	none

From PubChem BioAssay
